The target of one assay is T1, Prostaglandin E synthase (Homo sapiens, UniProt O14684).
T1 sequence (O14684 whole entry): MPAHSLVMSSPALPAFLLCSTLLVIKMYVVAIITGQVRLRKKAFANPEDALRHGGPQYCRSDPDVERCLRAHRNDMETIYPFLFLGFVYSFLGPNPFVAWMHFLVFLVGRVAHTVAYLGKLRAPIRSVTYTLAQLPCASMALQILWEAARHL
Description: Inhibition of mPGES1 (unknown origin) using PGH2 as substrate incubated for 30 mins prior to substrate addition by PGH2-coupled spectrophotometric analysis. In a few lines:
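Two-enzyme coupled assay. 110 nM mPGES-1 and 220 nM 15-PGDH in 200 µL buffer (50 mM Tris-HCl pH 7.5, 50 µM PMA, 2 mM reduced glutathione, 1 mM NAD+, 0.1 mM DTT), compound added in 1 µL DMSO, preincubated 30 min. Started with cold PGH2 (14 µM final). NADH read by fluorescence, excitation 340 nm, emission 468 nm. IC50 from varying concentrations.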

Assay [1] is described as follows: Inhibition of rat mPGES1 expressed in CHOK21 cells using [3H]PGH2 as substrate by radio-HPLC analysis. The format is cell-based.
In assay [2] the target is T2, Prostaglandin E synthase (Homo sapiens) (UniProt O14684).
T2 sequence (whole entry): T1 sequence (O14684 whole entry)
Description: Inhibition of human recombinant mPGES1 using PGH2 as substrate at 10 uM incubated for 5 mins prior to substrate addition measured after 5 mins by HPLC analysis in presence of triton-X-100. In a few lines:
(§1)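 mPGES-1 inhibition measured at 10 µM test compound, run with and without 0.1% Triton X-100, following a previously published protocol. Reported as % inhibition.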

Assay [3] deals with T2, Prostaglandin E synthase (Homo sapiens). Description: Inhibition of human recombinant mPGES1 using PGH2 as substrate at 10 uM incubated for 5 mins prior to substrate addition measured after 5 mins by HPLC analysis. In a few lines: as §1
In assay [4] the target is T3, Prostaglandin G/H synthase 1 (Ovis aries) (UniProt P05979).
T3 sequence (whole entry): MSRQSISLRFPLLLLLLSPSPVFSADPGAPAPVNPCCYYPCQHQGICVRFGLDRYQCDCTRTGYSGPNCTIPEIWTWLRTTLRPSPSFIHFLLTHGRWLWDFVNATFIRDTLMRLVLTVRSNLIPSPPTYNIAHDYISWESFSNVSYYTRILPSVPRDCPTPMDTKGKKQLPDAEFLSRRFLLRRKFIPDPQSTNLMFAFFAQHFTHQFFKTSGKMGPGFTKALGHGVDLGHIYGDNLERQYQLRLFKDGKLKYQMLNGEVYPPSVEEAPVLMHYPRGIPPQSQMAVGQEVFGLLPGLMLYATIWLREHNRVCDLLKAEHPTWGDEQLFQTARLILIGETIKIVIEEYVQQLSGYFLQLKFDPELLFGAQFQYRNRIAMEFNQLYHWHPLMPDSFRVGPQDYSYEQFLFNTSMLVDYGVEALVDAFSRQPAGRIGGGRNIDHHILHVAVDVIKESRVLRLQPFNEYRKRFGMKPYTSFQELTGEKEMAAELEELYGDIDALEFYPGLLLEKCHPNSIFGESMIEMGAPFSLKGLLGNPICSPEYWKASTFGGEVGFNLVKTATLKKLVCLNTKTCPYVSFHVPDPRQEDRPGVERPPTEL
Description: Inhibition of ovine COX1 using PGH2 as substrate at 1 mM incubated for 10 mins prior to substrate addition measured for 2 mins by enzyme immunoassay. The following applies: in the assay text read “arachidonic acid” for “PGH2”. In a few lines:
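COX-1 (purified ovine) or COX-2 (purified human recombinant) preincubated with test compound 10 min at 37 °C, then tested at 1 mM. Prostanoid product quantified by enzyme immunoassay with a broadly specific antibody that binds all major prostaglandins (COX inhibitor screening kit).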

Assay [5] addresses T2, Prostaglandin E synthase (Homo sapiens). Kind of assay: Ratio of MK886 IC50 to compound IC50 for mPGES1 (unknown origin).
Assay [6] is described as follows: Selectivity index, ratio of IC50 for ovine COX1 to IC50 for mPGES1 (unknown origin).
Assay [7] concerns the target T4, Prostaglandin G/H synthase 2 (Homo sapiens) (UniProt P35354).
T4 sequence (whole entry): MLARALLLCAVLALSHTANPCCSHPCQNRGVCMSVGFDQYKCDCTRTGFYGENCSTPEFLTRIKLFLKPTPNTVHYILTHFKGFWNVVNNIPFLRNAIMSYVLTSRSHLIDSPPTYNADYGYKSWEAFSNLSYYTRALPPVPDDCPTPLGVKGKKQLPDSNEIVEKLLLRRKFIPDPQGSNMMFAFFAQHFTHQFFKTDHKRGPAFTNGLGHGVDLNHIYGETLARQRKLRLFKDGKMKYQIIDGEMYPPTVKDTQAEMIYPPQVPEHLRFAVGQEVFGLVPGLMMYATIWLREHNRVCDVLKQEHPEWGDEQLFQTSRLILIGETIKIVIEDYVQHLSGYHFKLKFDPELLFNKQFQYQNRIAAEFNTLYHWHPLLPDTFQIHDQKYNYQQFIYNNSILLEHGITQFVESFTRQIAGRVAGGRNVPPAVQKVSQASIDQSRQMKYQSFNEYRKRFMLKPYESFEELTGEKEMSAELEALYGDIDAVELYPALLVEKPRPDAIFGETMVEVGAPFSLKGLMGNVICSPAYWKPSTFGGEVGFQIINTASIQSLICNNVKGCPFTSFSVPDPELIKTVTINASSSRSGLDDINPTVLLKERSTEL
Description: Inhibition of human recombinant COX2 using arachidonic acid as substrate at 1 mM incubated for 10 mins prior to substrate addition measured for 2 mins by enzyme immunoassay.

The values below come from ChEMBL document CHEMBL2311362, “Fragment-based discovery of novel and selective mPGES-1 inhibitors Part 1: identification of sulfonamido-1,2,3-triazole-4,5-dicarboxylic acid” (Bioorg Med Chem Lett, 2013).

Structures are written as SMILES. Calls of active or inactive are those of the source. No cut-off for these calls is given here.

As usually defined, the IC50 is the concentration needed to halve the response being measured. As usually defined, the inhibition is the percentage by which the read-out fell short of the control.

For the molecule `Cc1ccc(S(=O)(=O)NCCn2nnc(C(=O)O)c2C(=O)O)cc1`, the IC50 against Prostaglandin E synthase is 4.2 µM.

For the molecule `O=C(O)c1nnn(CCNS(=O)(=O)c2cccc(C(F)(F)F)c2)c1C(=O)O`, it took 4.4 µM to reach half-maximal inhibition against Prostaglandin E synthase (IC50).

Molecule `COC(=O)c1nnn(CCNS(=O)(=O)c2ccccc2)c1C(=O)OC` registered an IC50 on Prostaglandin E synthase of 12.9 µM.

As for `CN(CCn1nnc(C(=O)O)c1C(=O)O)S(=O)(=O)c1ccccc1`, at Prostaglandin E synthase, the IC50 was 4 µM.

`CCCN(CCn1nnc(C(=O)O)c1C(=O)O)S(=O)(=O)c1ccc(C)cc1` returned an IC50 against Prostaglandin E synthase of 3.8 µM.

As for `CS(=O)(=O)NCCn1nnc(C(=O)O)c1C(=O)O`, 10.3 µM corresponded to half-maximal inhibition against Prostaglandin E synthase (IC50).

In assay [1], `CC(C)c1ccc2c(c1)c(SC(C)(C)C)c(CC(C)(C)C(=O)O)n2Cc1ccc(Cl)cc1` showed an IC50 of 3.2 µM.

Take `O=C(O)c1nnn(CCNS(=O)(=O)c2ccccc2C(F)(F)F)c1C(=O)O`: 3.3 µM corresponded to half-maximal inhibition against Prostaglandin E synthase (IC50).

In the case of `CCS(=O)(=O)NCCn1nnc(C(=O)O)c1C(=O)O`, 9.7 µM corresponded to half-maximal inhibition at Prostaglandin E synthase (IC50).

Consider `O=C(O)c1nnn(CCNS(=O)(=O)c2ccccc2)c1C(=O)O`, for which the IC50 on Prostaglandin E synthase is 4.1 µM.

Take `O=C(O)c1nnn(CCN(c2ccccc2)S(=O)(=O)c2ccccc2)c1C(=O)O`: the inhibition in assay [2] turned out to be 18.1%; in assay [3], 69.1%; in assay [4] it was 50%. Moreover, the Ratio IC50 in assay [5] amounted to 3.5; in assay [6], 1000. Moreover, the IC50 against Prostaglandin E synthase turned out to be 1.1 µM. Besides, the inhibition result in assay [7] was “inactive”.

In turn, `Cc1ccc(S(=O)(=O)NCn2nnc(C(=O)O)c2C(=O)O)cc1` had an IC50 against Prostaglandin E synthase of 6.9 µM.

For the molecule `NC(=O)c1nnn(CCNS(=O)(=O)c2ccccc2)c1C(N)=O`, at Prostaglandin E synthase, the IC50 came out at 23.3 µM.

With `Cc1ccc(S(=O)(=O)NCCCn2nnc(C(=O)O)c2C(=O)O)cc1`, inhibition against Prostaglandin E synthase was half-maximal at 6.3 µM (IC50).
